The text below walks through data of ChEMBL document CHEMBL1155730, “Taxane diterpenoids from the stem bark of Taxus mairei” (J Nat Prod, 2001).

Values after ≈ are worked out from the molar mass of the structure shown. Starred links: 1 amine or outer side, 2 acyl side, 3 side chain; linkers in the order of their positions; H or OH if unused. Positions of bridges follow the written chain, without caps; N, C: chain ends. Non-standard residues stand in square brackets, D forms with d. Residues, ends and D or L forms follow the SMILES beside them. Chains are numbered I, II in the order given. Actinocin(1to9) = Cc1c2oc3c(C)ccc(C(=O)[*:2])c3nc-2c(C(=O)[*:1])c(N)c1=O; NMeV = CN[C@H](C(=O)O)C(C)C; Sar = CNCC(=O)O Some results are limits rather than exact numbers.

The subject of one experiment is KB. Nature of the experiment: Cytotoxicity against human KB cells after 72 hrs by methylene blue assay. The experiment is classed as functional, cell-based. An outline of the steps: (§1)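 Cells grown in RPMI-1640 at 37 °C under 5% CO2, seeded at 2880 cells/well and left 3 h before adding samples. Samples prepared at 1, 10, 40 and 100 μg/mL, then 3 days at 37 °C. Cells fixed in 10% formal saline, stained with 1% methylene blue in 0.01 M borate buffer, washed, and dye eluted with ethanol/0.1 M HCl (1:1). A650 read. IC50 is 50% absorbance reduction vs untreated cells.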

Experiment [1] is described as follows: Cytotoxicity against human HepA cells after 72 hrs by methylene blue assay. The experiment is classed as functional, cell-based. An outline of the steps: as §1

The term IC50 denotes the concentration needed to halve the response being measured. A low value points to greater potency in that assay. Regarding `CC(=O)O[C@@H]1C2=C(C)[C@@H](OC(=O)c3ccccc3)C[C@@]2(C(C)(C)O)[C@@H](O)[C@@H]2[C@]3(OC(C)=O)CO[C@@H]3C[C@H](OC(C)=O)[C@@]2(C)[C@H]1OC(=O)c1ccccc1`, the IC50 (with KB; in experiment [1]) was more than 20 µg/mL throughout.
Regarding `CC(=O)OC[C@H]1[C@H]2[C@H](O)[C@]3(C(C)(C)O)C[C@H](OC(C)=O)C(C)=C3[C@@H](OC(C)=O)[C@H](OC(C)=O)[C@]2(C)[C@@H](OC(C)=O)C[C@@H]1OC(C)=O`, the values for the IC50 (in the experiment on KB; in experiment [1]) were more than 20 µg/mL and 2.7 µg/mL (≈ 4.12 µM), respectively.
Regarding `Cc1c2oc3c(C)ccc(C(=O)N[C@@H]4C(=O)N[C@H](C(C)C)C(=O)N5CCC[C@H]5C(=O)N(C)CC(=O)N(C)[C@@H](C(C)C)C(=O)O[C@@H]4C)c3nc-2c(C(=O)N[C@@H]2C(=O)N[C@H](C(C)C)C(=O)N3CCC[C@H]3C(=O)N(C)CC(=O)N(C)[C@@H](C(C)C)C(=O)O[C@@H]2C)c(N)c1=O` [DACTINOMYCIN] (I: T[dV]P[Sar][NMeV] / II: T[dV]P[Sar][NMeV]; ester I:1-I:C, II:1-II:C; linker I:N-II:N via Actinocin(1to9)), the IC50 in experiment [1] is 0.01 µg/mL (≈ 0.00797 µM).
The same measure, in the same setting: with `CO[C@@]12[C@H](COC(N)=O)C3=C(C(=O)C(C)=C(N)C3=O)N1C[C@@H]1N[C@@H]12` [MITOMYCIN] the figure was 0.01 µg/mL (≈ 0.0299 µM).
For the compound `CC(=O)O[C@H]1C(=O)[C@@]2(C)[C@H]([C@H](OC(=O)c3ccccc3)[C@]3(O)C[C@H](OC(=O)[C@H](O)[C@@H](NC(=O)c4ccccc4)c4ccccc4)C(C)=C1C3(C)C)[C@]1(OC(C)=O)CO[C@@H]1C[C@@H]2O` [PACLITAXEL], the IC50 (in the experiment on KB; in experiment [1]) was less than 0.1 µg/mL each time.
`CC(=O)OC[C@H]1[C@H]2[C@H](O)[C@]3(C(C)(C)O)C[C@H](OC(C)=O)C(C)=C3[C@@H](O)[C@H](OC(C)=O)[C@]2(C)[C@@H](OC(C)=O)C[C@@H]1OC(C)=O` [TAXUMAIRO U]: the IC50 in the experiment with KB worked out at 10.3 µg/mL (≈ 16.8 µM); in experiment [1], 0.3 µg/mL (≈ 0.49 µM).
On the same counts, the results for `CC(=O)OC[C@H]1[C@H]2[C@H](O)[C@]3(C(C)(C)O)C[C@H](O)C(C)=C3[C@@H](O)[C@H](OC(C)=O)[C@]2(C)[C@@H](OC(C)=O)C[C@@H]1OC(C)=O` [TAXUMAIROL V] are 3.9 µg/mL (≈ 6.83 µM) and 1.6 µg/mL (≈ 2.8 µM).
For `CC(=O)O[C@@H]1C2=C(C)[C@@H](O)C[C@@]2(C(C)(C)O)[C@@H](OC(C)=O)[C@@H]2[C@]3(OC(C)=O)CO[C@@H]3C[C@H](OC(C)=O)[C@@]2(C)[C@H]1O` [TAXUMAIROL W] the same measures were more than 20 µg/mL and 7 µg/mL (≈ 12.3 µM).
